Test results as given in ChEMBL document CHEMBL1154207, “Protease inhibitors from a water bloom of the cyanobacterium Microcystis aeruginosa” (J Nat Prod, 2009).

Tests used:
[1] = Inhibition of Chymotrypsin after 30 mins preincubated for 5 mins before addition of substrate
In short: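 Chymotrypsin enzyme solution at 1 mg/mL in 50 mM Tris-HCl/100 mM NaCl/1 mM CaCl₂/1 mM HCl. Substrate solution was 2 mM […] in the same buffer. Samples were dissolved in ethanol and diluted in buffer. Enzyme, sample and buffer were preincubated 5 min at 37 °C, then substrate was added. Absorbance at 405 nm was read at once and after 30 min at 37 °C.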

[2] = Inhibition of trypsin after 30 mins preincubated for 5 mins before addition of substrate
In short: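 Trypsin enzyme solution at 1 mg/mL in 50 mM Tris-HCl/100 mM NaCl/1 mM CaCl₂. Substrate solution was 2 mM N-benzoyl-D,L-arginine-p-nitroanilide in buffer. Test sample in ethanol was diluted with buffer and preincubated with enzyme in buffer for 5 min at 37 °C before substrate addition. Color was read at 405 nm immediately and after 30 min at 37 °C.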

| IC50 [1] | IC50 [2] | SMILES |
| --- | --- | --- |
| > 100000 nM | 1200 nM | CC[C@H](C)[C@H]1C(=O)N(C)[C@@H](Cc2ccc(O)c(Cl)c2)C(=O)N[C@@H](C(C)C)C(=O)O[C@H](C)[C@H](NC(=O)[C@@H](COS(=O)(=O)O)OS(=O)(=O)O)C(=O)N[C@@H](CCCNC(=N)N)C(=O)N[C@H]2CC[C@@H](O)N1C2=O |
| 18200 nM | 700 nM | CC[C@H](C)[C@@H]1NC(=O)[C@H](Cc2ccc(OC)c(Cl)c2)N(C)C(=O)[C@H]([C@@H](C)CC)N2C(=O)[C@H](CC[C@H]2O)NC(=O)[C@H](CCCNC(=N)N)NC(=O)[C@@H](NC(=O)[C@H](O)COS(=O)(=O)O)[C@@H](C)OC1=O |
| 19600 nM | 3500 nM | CC[C@H](C)[C@H]1C(=O)N(C)[C@@H](Cc2ccc(OC)c(Cl)c2)C(=O)N[C@@H](C(C)C)C(=O)O[C@H](C)[C@H](NC(=O)[C@H](O)CO)C(=O)N[C@@H](CCCNC(=N)N)C(=O)N[C@H]2CC[C@@H](O)N1C2=O |
| 2800 nM | 1100 nM | CC[C@H](C)[C@H]1C(=O)N(C)[C@@H](Cc2ccc(OC)c(Cl)c2)C(=O)N[C@@H](C(C)C)C(=O)O[C@H](C)[C@H](NC(=O)[C@H](O)CO)C(=O)N[C@@H](CCCNC(=N)N)C(=O)N[C@H]2CC[C@@H](OC)N1C2=O |
| > 100000 nM | 2200 nM | CC[C@H](C)[C@@H]1NC(=O)[C@H](Cc2ccc(O)cc2)N(C)C(=O)[C@H]([C@@H](C)CC)N2C(=O)[C@H](CC[C@H]2O)NC(=O)[C@H](CCCNC(=N)N)NC(=O)[C@@H](NC(=O)[C@@H](COS(=O)(=O)O)OS(=O)(=O)O)[C@@H](C)OC1=O |
| > 100000 nM | 1700 nM | CC[C@H](C)[C@@H]1NC(=O)[C@H](Cc2ccc(OC)c(Cl)c2)N(C)C(=O)[C@H]([C@@H](C)CC)N2C(=O)[C@H](CC[C@H]2O)NC(=O)[C@H](CCCNC(=N)N)NC(=O)[C@@H](NC(=O)[C@@H](COS(=O)(=O)O)OS(=O)(=O)O)[C@@H](C)OC1=O |
